# Laboratory results taken from article PMC5529739 (CPT: Pharmacometrics & Systems Pharmacology, 2017).
# Columns and labels:
# platelet aggregation = conditions: clinically relevant concentrations, healthy subjects; cited from earlier work
# [1] = Population PK model of selexipag and ACT-333679 in PAH patients; assay type: in vivo, human; conditions: for Vd/F: human, plasma, oral; for AUC over a dosing interval at steady state, higher in PAH patients than in healthy subjects: patient model vs healthy subject model
# human IP receptor = conditions: human pulmonary arterial smooth muscle cells, cellular shape change; cited from earlier work
# [2] = assay type: in vivo, human
# Summary of the method: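 Oral b.i.d. dosing titrated in 200 μg steps to each patient's tolerated dose, max 1,600 μg b.i.d. Trough plasma samples at baseline and weeks 4–52, plus one week-16 window sample. Model-predicted steady-state AUC at the individual maintenance dose gave AUCcombined (1/38 parent + 37/38 metabolite); placebo exposure was set to 2.5 ng/mL. Lab values were averaged per subject over weeks 8–52, not imputed, and fitted by log-linear regression on log10 exposure and baseline.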
# [3] = cited from earlier work
# [4] = range 100–1,800 μg; cited from earlier work
# [5] = PAH patients, population estimate
# [6] = body weight 96 kg vs reference patient 70 kg
# [7] = total bilirubin 5 μmol/L vs reference 10 μmol/L
# [8] = total bilirubin 25 μmol/L vs reference 10 μmol/L
smiles,measurement,setting,value
CC(C)N(CCCCOCC(=O)O)c1cnc(-c2ccccc2)c(-c2ccccc2)n1 [ACT‐333679],Effect on platelet aggregation,platelet aggregation,no effect
same,"k43, transfer rate constant peripheral to central compartment ACT-333679",[1]; [5],0.18 h⁻¹
same,"AUCss, covariate effect on exposure over a steady-state dosing interval",[1]; [6],−10%
same,Vd/F,[1],4.65 L
same,"AUCss, covariate effect on exposure over a steady-state dosing interval",[1]; male vs female,−13%
same,"AUC over a dosing interval at steady state, higher in PAH patients than in healthy subjects",[1],20%
same,"Body weight on Vm/F, covariate effect","[1]; power coefficient, Vm=Vm,pop (bw/70)^coefficient",0.88
same,"AUCss, covariate effect on exposure over a steady-state dosing interval",[1]; [7],−20%
same,"AUCss, covariate effect on exposure over a steady-state dosing interval",[1]; [8],+30%
same,Potency in activating the human IP receptor relative to selexipag,human IP receptor,37 fold
"CC(C)N(CCCCOCC(=O)NS(C)(=O)=O)c1cnc(-c2ccccc2)c(-c2ccccc2)n1 [selexipag, Selexipag]",Probability of a treatment-emergent AE of hemorrhage and gastrointestinal hemorrhage: relationship to exposure,[2]; AUCcombined at steady state,no statistically significant relationship to exposure
same,"Total bilirubin, model-predicted","[2]; at the highest exposure, 12.03 μmol/L with placebo",10.58 µmol/L
same,"Hemoglobin, model-predicted","[2]; at the highest exposure, 138.84 G/L with placebo",134.58 G/L
same,"Plasma NT pro-BNP, model-predicted","[2]; at the highest exposure, 667 with no exposure (placebo)",475 ng/mL
same,"6-MWD at steady state, model-predicted","[2]; at the highest predicted steady-state exposure, reference patient, 369 m on placebo",392 m
same,Hazard ratio for a primary endpoint event (death or a complication associated with underlying PAH) vs placebo,"[3]; 99% confidence interval 0.46–0.78, P < 0.001",0.6
same,NT pro-BNP levels in the presence of selexipag,[3],significantly lower
same,6-MWD difference between placebo and selexipag,"[3]; week 26, across doses",12 m
same,Effect on platelet aggregation,platelet aggregation,no effect
same,"k12, transfer rate constant central to peripheral compartment selexipag",[1]; [5],0.09 h⁻¹
same,"k21, transfer rate constant peripheral to central compartment selexipag",[1]; [5],0.06 h⁻¹
same,"ka, absorption rate constant",[1]; [5],0.71 h⁻¹
same,"kmet, metabolism rate constant selexipag to ACT-333679",[1]; [5],0.67 h⁻¹
same,"CL/F, apparent selexipag clearance","[1]; PAH patients, population estimate, 70 kg, total bilirubin 10 μmol/L",19.10 L/h
same,"AUCss, covariate effect on exposure over a steady-state dosing interval",[1]; body weight 51 kg vs reference patient 70 kg,+30%
same,"AUCss, covariate effect on exposure over a steady-state dosing interval",[1]; [6],−20%
same,Vd/F,[1],12.9 L
same,"AUCss, covariate effect on exposure over a steady-state dosing interval",[1]; male vs female,No change
same,"AUC over a dosing interval at steady state, higher in PAH patients than in healthy subjects",[1],30%
same,"Total bilirubin on CL/F, covariate effect","[1]; power coefficient, CL=CLpop (bilirubin/10)^coefficient, bilirubin at baseline",−0.40
same,"Body weight on CL/F, covariate effect","[1]; power coefficient, CL=CLpop (bw/70)^coefficient",0.61
same,"Body weight on Vp/F, covariate effect","[1]; power coefficient, Vp=Vp,pop (bw/70)^coefficient",1.2
same,"AUCss, covariate effect on exposure over a steady-state dosing interval",[1]; [7],−20%
same,"AUCss, covariate effect on exposure over a steady-state dosing interval",[1]; [8],+30%
same,Dose proportionality of PK,[4],dose‐proportional
